Experimental data: ChEMBL document CHEMBL2163326, “Investigations on the 1-(2-biphenyl)piperazine motif: identification of new potent and selective ligands for the serotonin(7) (5-HT(7)) receptor with agonist or antagonist action in vitro or ex vivo” (J Med Chem, 2012)
Active and inactive are the calls of the source. No cut-off for these calls is given here.

Columns and labels:
[1] = molecular target: 5-hydroxytryptamine receptor 7 (Cavia porcellus) (UniProt P50407); test: Agonist activity at 5HT7 receptor in guinea pig ileum assessed as inhibition of substance P-induced smooth muscle contraction at 0.5 uM in presence of 3 uM SB-269970; format: functional, tissue-based
Chain of 5-hydroxytryptamine receptor 7 (Cavia porcellus) (P50407 whole entry): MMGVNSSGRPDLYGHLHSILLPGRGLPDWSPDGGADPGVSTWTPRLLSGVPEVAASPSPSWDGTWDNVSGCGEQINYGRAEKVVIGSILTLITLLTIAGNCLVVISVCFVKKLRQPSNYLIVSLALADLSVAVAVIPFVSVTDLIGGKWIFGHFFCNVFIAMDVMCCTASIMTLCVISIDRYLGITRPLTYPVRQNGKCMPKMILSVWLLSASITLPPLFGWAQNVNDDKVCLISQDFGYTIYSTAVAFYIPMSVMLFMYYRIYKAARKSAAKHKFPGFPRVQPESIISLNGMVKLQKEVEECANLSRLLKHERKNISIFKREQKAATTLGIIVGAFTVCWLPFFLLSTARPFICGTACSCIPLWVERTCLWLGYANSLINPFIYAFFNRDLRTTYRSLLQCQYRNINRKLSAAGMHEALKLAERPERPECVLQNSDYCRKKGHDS
Procedure, shortened: (§1)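 Isolated guinea pig ileum was contracted with substance P. Relaxation was scored as percent relaxation of that contraction. Each run included a cocktail of non-5-HT7 receptor antagonists. To test 5-HT7 mediation, relaxation was repeated with the selective 5-HT7 antagonist at 3 μM; reversal was taken as 5-HT7-mediated.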

[2] = molecular target: T1, 5-hydroxytryptamine receptor 7 (Homo sapiens, UniProt P34969); test: Antagonist activity at human 5HT7A receptor expressed in human HeLa cells assessed as inhibition of 5-HT-induced cAMP accumulation by ELISA; format: functional, cell-based
T1 sequence (P34969 whole entry): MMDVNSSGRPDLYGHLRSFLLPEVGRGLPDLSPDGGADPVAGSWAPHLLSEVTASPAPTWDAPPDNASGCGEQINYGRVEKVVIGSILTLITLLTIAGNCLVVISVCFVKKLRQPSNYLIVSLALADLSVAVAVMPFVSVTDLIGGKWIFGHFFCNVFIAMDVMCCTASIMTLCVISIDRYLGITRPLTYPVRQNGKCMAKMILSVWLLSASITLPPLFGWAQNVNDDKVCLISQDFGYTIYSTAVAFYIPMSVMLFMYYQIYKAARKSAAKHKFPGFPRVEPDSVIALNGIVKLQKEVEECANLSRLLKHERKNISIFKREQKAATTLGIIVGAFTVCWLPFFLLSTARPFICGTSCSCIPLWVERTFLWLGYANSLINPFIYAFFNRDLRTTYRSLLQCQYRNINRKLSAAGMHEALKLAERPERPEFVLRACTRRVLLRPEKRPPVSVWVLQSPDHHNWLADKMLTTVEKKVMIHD
Procedure, shortened: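 HeLa cells stably expressing human 5-HT7(a) were seeded in 96-well plates. They were co-treated with 1 μM 5-HT plus test agent. Intracellular cAMP was read by ELISA, and IC50 was taken for inhibition of 5-HT-stimulated cAMP accumulation.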

[3] = molecular target: T1, 5-hydroxytryptamine receptor 7; test: Agonist activity at human 5HT7A receptor expressed in human HeLa cells assessed as stimulation of cAMP accumulation; format: functional, cell-based
Procedure, shortened: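 HeLa cells stably expressing human 5-HT7(a) receptor were cultured and seeded into 96-well plates. Cells were exposed to test agent alone, and intracellular cAMP was measured by ELISA.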

[4] = molecular target: 5-hydroxytryptamine receptor 7 (Cavia porcellus) (UniProt P50407); test: Agonist activity at 5HT7 receptor in guinea pig ileum assessed as inhibition of substance P-induced smooth muscle contraction at 1 uM; format: functional, tissue-based; procedure, shortened: as §1
[5] = molecular target: T1, 5-hydroxytryptamine receptor 7; test: Displacement of [3H]-5-CT from human cloned 5HT7 receptor
[6] = molecular target: T2, 5-hydroxytryptamine receptor 1A (Homo sapiens, UniProt P08908); test: Displacement of [3H]-8-OH-DPAT from human cloned 5HT1A receptor
T2 sequence (P08908 whole entry): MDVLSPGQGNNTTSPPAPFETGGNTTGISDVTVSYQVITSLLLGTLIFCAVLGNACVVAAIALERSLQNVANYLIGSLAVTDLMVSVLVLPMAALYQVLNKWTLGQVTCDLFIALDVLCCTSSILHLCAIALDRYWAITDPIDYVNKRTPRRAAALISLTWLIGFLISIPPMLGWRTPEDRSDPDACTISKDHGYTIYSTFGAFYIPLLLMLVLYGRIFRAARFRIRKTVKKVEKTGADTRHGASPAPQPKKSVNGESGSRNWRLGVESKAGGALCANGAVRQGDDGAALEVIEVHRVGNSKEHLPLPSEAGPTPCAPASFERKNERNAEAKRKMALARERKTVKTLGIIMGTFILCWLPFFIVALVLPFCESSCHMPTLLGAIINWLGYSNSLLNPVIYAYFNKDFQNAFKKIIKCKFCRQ

[7] = molecular target: T3, Adrenergic receptor alpha-1 (Rattus norvegicus, UniProt P15823+P23944+P43140); test: Displacement of [3H]prazoin from rat cerebral cortex adrenergic alpha1 receptor; format: tissue-based
T3 sequence (P15823 whole entry): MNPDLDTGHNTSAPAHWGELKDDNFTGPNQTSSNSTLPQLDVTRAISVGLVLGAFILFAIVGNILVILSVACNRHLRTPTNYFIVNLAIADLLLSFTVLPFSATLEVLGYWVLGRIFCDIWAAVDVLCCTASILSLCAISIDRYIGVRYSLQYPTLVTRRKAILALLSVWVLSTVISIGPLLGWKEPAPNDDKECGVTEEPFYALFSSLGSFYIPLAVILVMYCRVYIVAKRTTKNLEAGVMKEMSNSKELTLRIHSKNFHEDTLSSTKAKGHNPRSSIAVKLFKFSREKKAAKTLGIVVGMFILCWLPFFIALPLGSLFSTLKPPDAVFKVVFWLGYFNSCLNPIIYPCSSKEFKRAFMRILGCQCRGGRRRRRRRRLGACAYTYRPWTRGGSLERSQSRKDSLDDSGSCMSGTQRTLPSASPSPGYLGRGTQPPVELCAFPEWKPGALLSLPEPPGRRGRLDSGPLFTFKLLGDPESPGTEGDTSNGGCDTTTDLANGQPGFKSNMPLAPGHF
T3 sequence (P23944 whole entry): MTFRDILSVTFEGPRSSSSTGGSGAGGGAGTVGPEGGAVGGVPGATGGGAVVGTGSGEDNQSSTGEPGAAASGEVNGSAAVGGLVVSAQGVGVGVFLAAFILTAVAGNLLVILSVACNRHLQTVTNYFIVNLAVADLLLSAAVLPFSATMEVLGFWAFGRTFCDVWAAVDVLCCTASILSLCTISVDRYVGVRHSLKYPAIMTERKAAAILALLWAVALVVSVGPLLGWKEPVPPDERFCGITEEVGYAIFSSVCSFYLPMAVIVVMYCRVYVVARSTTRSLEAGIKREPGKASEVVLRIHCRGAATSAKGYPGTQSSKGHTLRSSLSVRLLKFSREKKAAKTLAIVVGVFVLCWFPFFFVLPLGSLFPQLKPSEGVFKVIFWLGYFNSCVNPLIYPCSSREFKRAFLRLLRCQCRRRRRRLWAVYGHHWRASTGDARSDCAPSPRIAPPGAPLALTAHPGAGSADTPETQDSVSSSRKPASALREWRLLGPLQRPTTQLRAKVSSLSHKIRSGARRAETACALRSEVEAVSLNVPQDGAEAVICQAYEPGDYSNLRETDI
T3 sequence (P43140 whole entry): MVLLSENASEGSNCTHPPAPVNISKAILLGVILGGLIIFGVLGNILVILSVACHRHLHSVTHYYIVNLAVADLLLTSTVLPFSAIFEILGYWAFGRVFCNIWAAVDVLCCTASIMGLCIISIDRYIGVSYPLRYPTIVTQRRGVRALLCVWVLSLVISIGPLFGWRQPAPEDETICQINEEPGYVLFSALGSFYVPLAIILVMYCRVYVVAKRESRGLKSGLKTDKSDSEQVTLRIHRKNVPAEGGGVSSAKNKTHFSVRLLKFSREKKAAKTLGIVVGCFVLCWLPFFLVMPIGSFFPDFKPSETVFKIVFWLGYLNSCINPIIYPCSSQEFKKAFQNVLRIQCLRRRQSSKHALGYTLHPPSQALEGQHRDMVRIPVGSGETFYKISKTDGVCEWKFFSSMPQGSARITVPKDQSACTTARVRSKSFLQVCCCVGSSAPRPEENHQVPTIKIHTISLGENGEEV

[8] = molecular target: 5-hydroxytryptamine receptor 7 (Cavia porcellus) (UniProt P50407); test: Agonist activity at 5HT7 receptor in guinea pig ileum assessed as inhibition of substance P-induced smooth muscle contraction at 1 uM in presence of 3 uM SB-269970; format: functional, tissue-based; procedure, shortened: as §1
[9] = molecular target: 5-hydroxytryptamine receptor 7 (Cavia porcellus) (UniProt P50407); test: Agonist activity at 5HT7 receptor in guinea pig ileum assessed as inhibition of substance P-induced smooth muscle contraction at 0.5 uM; format: functional, tissue-based; procedure, shortened: as §1
[10] = molecular target: 5-hydroxytryptamine receptor 7 (Cavia porcellus) (UniProt P50407); test: Agonist activity at 5HT7 receptor in guinea pig ileum assessed as inhibition of substance P-induced smooth muscle contraction at 2 uM in presence of 3 uM SB-269970; format: functional, tissue-based; procedure, shortened: as §1
[11] = molecular target: 5-hydroxytryptamine receptor 7 (Cavia porcellus) (UniProt P50407); test: Agonist activity at 5HT7 receptor in guinea pig ileum assessed as inhibition of substance P-induced smooth muscle contraction at 2 uM; format: functional, tissue-based; procedure, shortened: as §1
[12] = molecular target: Adrenergic receptor alpha-1 (Rattus norvegicus) (UniProt P15823+P23944+P43140); test: Displacement of [3H]prazoin from rat cerebral cortex adrenergic alpha1 receptor at 100 nM; format: tissue-based
Procedure, shortened: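 [3H]prazosin displacement was measured on rat cerebral cortex membranes, using one test concentration of 100 nM. Values are the mean of two independent experiments.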

[13] = molecular target: 5-hydroxytryptamine receptor 7 (Rattus norvegicus, UniProt P32305); test: Displacement of [3H]LSD from rat kidney proximal convoluted tubule 5HT7R expressed in COS7 cells; format: cell-based, COS-7
Chain of 5-hydroxytryptamine receptor 7 (Rattus norvegicus, UniProt P32305) (P32305 whole entry): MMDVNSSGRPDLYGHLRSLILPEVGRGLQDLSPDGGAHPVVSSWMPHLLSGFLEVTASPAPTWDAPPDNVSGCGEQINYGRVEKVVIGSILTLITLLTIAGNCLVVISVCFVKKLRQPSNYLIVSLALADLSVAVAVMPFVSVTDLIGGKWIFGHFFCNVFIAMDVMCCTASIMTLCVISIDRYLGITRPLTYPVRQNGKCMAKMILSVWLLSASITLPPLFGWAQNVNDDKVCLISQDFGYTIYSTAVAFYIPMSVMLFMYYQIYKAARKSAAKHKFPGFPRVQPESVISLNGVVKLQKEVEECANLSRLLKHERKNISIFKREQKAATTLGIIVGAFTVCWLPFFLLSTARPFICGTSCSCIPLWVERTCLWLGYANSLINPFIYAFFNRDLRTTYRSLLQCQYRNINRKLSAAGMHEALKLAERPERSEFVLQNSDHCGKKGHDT

[14] = molecular target: T4, 5-hydroxytryptamine receptor 1A (Homo sapiens) (UniProt P08908); test: Displacement of [3H]-8-OH-DPAT from human cloned 5HT1A receptor at 100 nM
T4 sequence (whole entry): T2 sequence (P08908 whole entry)

SMILES	Ki [5] [nM]	Ki [6] [nM]	Activity [12] [%]	Activity [14] [%]	further results
c1ccc(-c2ccccc2N2CCNCC2)cc1	1.4	99			Activity [1]: inactive; IC50 [2]: 531 nM; Activity [3]: inactive; Activity [4]: Active; Ki [7]: 59.1 nM; Activity [8]: inactive; Activity [9]: Active
Cc1nn(C)c(C)c1-c1cccc2c1CC[C@H](N(C)C)C2					Activity [10]: inactive; Activity [4]: Active; Activity [11]: Active; Activity [8]: inactive; Activity [9]: inactive
Cc1ccccc1-c1cccc(N2CCNCC2)c1	1.4	17.4			
c1ccc(-c2cccc(N3CCNCC3)c2)cc1	25	72.1	21		
c1ccc2c(N3CCNCC3)cccc2c1					Ki [13]: 83 nM
COc1ccccc1-c1cccc(N2CCNCC2)c1	8.2				
COc1ccccc1-c1ccccc1N1CCNCC1	18.4				
Cc1ccc(-c2cccc(N3CCNCC3)c2)cc1C	93		7	34	
O=[N+]([O-])c1ccc(-c2cccc(N3CCNCC3)c2)cc1	13	31.4	8		
Cc1ccc(-c2ccccc2N2CCNCC2)cc1C	1.9			22	Activity [10]: inactive; Activity [4]: Active; Activity [11]: Active; Ki [7]: 165 nM
c1ccc(-c2cccc(N3CCNCC3)c2)nc1	80	14.9	27		
COc1cccc(OC)c1-c1cccc(N2CCNCC2)c1	7.1	149	3		
c1ccc(-c2ccccc2N2CCNCC2)nc1	23		11	23	
O=[N+]([O-])c1ccc(-c2ccccc2N2CCNCC2)cc1	7			16	Ki [7]: 105 nM
COc1ccc(-c2cccc(N3CCNCC3)c2)cc1	> 5000		29	42	
Fc1ccc(-c2cccc(N3CCNCC3)c2)cc1	109	63.2	3		
Cc1ccccc1-c1ccccc1N1CCNCC1	6.9				
COc1ccc(-c2ccccc2N2CCNCC2)cc1	2.6	476			Activity [1]: inactive; IC50 [2]: 438 nM; Activity [3]: inactive; Activity [4]: Active; Ki [7]: 156 nM; Activity [8]: inactive; Activity [9]: Active
Fc1ccc(-c2ccccc2N2CCNCC2)cc1	2.7		14	15	Activity [1]: inactive; Activity [4]: Active; Activity [8]: inactive; Activity [9]: Active
COc1cccc(OC)c1-c1ccccc1N1CCNCC1	96		10	21	
